Reference: article PMC11842988 (Journal for Immunotherapy of Cancer, 2025)
“Also recorded” adds a separate entry of the source.

Assays:
[1] = test system: TAAp-specific CD8+ T cells, A2/DR1 mice; type: in vivo, mouse; details: for TAAp-specific response, OMP versus TAAp immunization: figure 2F; for TAAp-specific IFN-γ response after OMP immunization: ex vivo restimulation with TAAp
In short: (§1)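 HLA-A2/DR1 transgenic mice primed day 0, boosted day 14, s.c., with class I peptide (5, 30 or 95 nmol) plus UCP2 helper (30–100 µg) in Montanide ISA 51 VG (50:50). Spleens taken day 21 post-prime, or day 30 in the tumour study; RBCs lysed. 2×10^5 splenocytes/well restimulated ~20 h with 10 µM peptide at 37°C. PMA/ionomycin and EZH2-B2 controls. Media background subtracted; IFN-γ spots per 10^6 T cells.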

[2] = test system: OMP-/TAAp-specific CD8+ T cells in HD PBMCs; type: cell-based, human; details: HLA-A2+ HD PBMCs after IVS with OMPs; average unless stated
In short: (§2)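 HLA-A*02:01 donor PBMCs pulsed 24 h with OMPs (10 µM), CD137-enriched, expanded 8 days on anti-CD3/CD28 with IL-2/7/15/21. Restimulated every 10 days with mitomycin C-treated T2 cells loaded with peptide and β2-microglobulin. Antigen-specific frequency measured by CD8 plus pMHC tetramer staining. Per-donor cross-reactivity (%) computed from the TAA-specific and OMP-specific CD8+ percentages.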

[3] = test system: SARC-A2-hCD20-GFP sarcoma cells; assay: Tumor protection model, SARC-A2-hCD20-GFP sarcoma in A2/DR1 mice; type: in vivo, mouse; details: OMP72 prime-boost, 0.5×10^6 SARC-A2-hCD20-GFP cells s.c., n=8 mice
In short: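 A2/DR1 mice given the prime-boost regimen (days 0 and 14). On day 21 post-prime, 0.5×10^6 SARC-A2-hCD20-GFP or SARC-A2-GFP sarcoma cells in PBS injected s.c. in the right flank; naïve mice as controls. Tumours measured by caliper twice weekly over 30 days (mm2). Endpoint at ≥300 mm2; n=8 per group.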

[4] = test system: human CD20 on SARC-A2-hCD20-GFP cells; assay: hCD20 expression of tumor cells at day 30; type: in vivo, mouse; details: OMP72-immunized mice still bearing tumors, day 30, n=4
[5] = test system: OMP-specific CD8+ T cells, A2/DR1 mice; assay: IFN-γ ELISpot of splenocytes from immunized A2/DR1 mice, restimulation with OMP; type: in vivo, mouse; details: ELISpot day 30
In short: as §1

[6] = test system: splenocytes pulsed with OMPs; assay: In vivo cytotoxicity in humanized HLA-A2 mice, OMP-pulsed splenocytes; set-up: species or system mouse; details: online supplemental figure 2
In short: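 Immunised A2/DR1 mice challenged i.v. 6 days post-boost; naïve mice received the same cells. Splenocytes from unimmunised syngeneic donors were pulsed with individual peptides (bright dye) and mixed 1:1 with unpulsed cells (dim dye). Read out 20 h later by flow cytometry. Specific lysis (%) = (% targets in naïve − % in immunised)/% in naïve × 100.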

[7] = test system: antigen-specific CD8+ T cells in patient PBMCs; assay: Tetramer staining of patient PBMCs after 12 days IVS with OMPs; type: cell-based, human; details: patients, EO2401
In short: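 Thawed patient PBMCs (2.5–3.5×10^6/well) rested 24 h, then given the OMP pool (1 µg/mL each) on day 1. IL-2 (2 ng/mL) added from day 3, with splits and feeds; harvested day 12. Stained 30 min at RT with separate OMP and TAAp tetramer mixes (2.5 µg/mL each), or matched pairs for cross-reactivity. Then CD4/CD8/CD14/CD19 and Zombie Aqua, 20 min 4°C. ≥600,000 cells acquired; % of live CD8+.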

patient CD8+ T cells = assay: Intracellular cytokine staining; type: cell-based, human; details: for Cytokine levels after restimulation (ICS): post-IVS with OMPs
In short: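 Patient PBMCs expanded 12 days in vitro with the three-peptide bacterial pool (1 µg/mL each, added day 1) in IMDM/10% human serum/β-ME. IL-2 (2 ng/mL) added on day 3 and again on days 5, 7 and 9. Cells then restimulated with the indicated peptides. Intracellular IFN-γ, TNF, IL-2, CD154 and CD107a reported as % positive T cells.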

OMP-loaded T2 cells = assay: Cytotoxicity of sorted TAAp-specific T cells on OMP-loaded T2 cells; type: cell-based, human; details: 24 h, EZH2-loaded T2 as control
In short: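 Patient PBMCs stimulated 12 days in vitro with the three-peptide OMP pool. TAAp-tetramer+ CD8+ T cells sorted, then expanded on anti-CD3/CD28 activator with IL-2 (50 U/mL), IL-7, IL-15 and IL-21. CellTrace Violet-labelled T2 cells co-cultured with these T cells, peptide (OMP or EZH2 control) and β2-microglobulin at 37°C for 24 h in 50% RPMI/50% X-vivo 15. Media-only control. CD8 and near-IR live/dead stains; duplicates.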

[8] = test system: antigen-specific CD8+ T cells in patient PBMCs; assay: Tetramer staining of patient PBMCs ex vivo; type: cell-based, human
[9] = test system: OMP-specific CD8+ T cells in HD PBMCs; assay: Prevalence of OMP-specific CD8+ T cells in healthy donors; type: cell-based, human
In short: as §2

ALNPELLAL [OMP12]
TAAp-specific response, OMP versus TAAp immunization [1]: superior immunogenicity
Cross-reactivity OMP/TAAp in healthy donor CD8+ T cells [2]: above 66%

AMNSLSLYI [OMP72]
Tumor protection after immunization [3]: half of the A2/DR1 mice; also recorded: could induce protection against CD20-expressing tumor cells
Tumor cells with loss of CD20 surface expression in non-controlled tumors [4]: 99%
OMP72-specific IFN-γ-producing cells in responsive versus non-responsive mice [5]: comparable levels
Individual OMP-specific CTL activity [6]: negligible

FLAFVPLQL [OMP65]
TAAp-specific IFN-γ response after OMP immunization [1]: > 5,000 SFU
TAAp-specific response, OMP versus TAAp immunization [1]: superior immunogenicity

FLPFGFILPV [OMP16]
OMP-specific T cells also recognizing the matched TAAp [7]: 1%
Cytokine levels after restimulation (ICS) (patient CD8+ T cells): stronger cytokine levels
Killing of OMP-loaded T2 cells by corresponding TAAp-tetramer+ T cells (OMP-loaded T2 cells): specifically killed
TAAp-specific IFN-γ response after OMP immunization [1]: < 2,000 SFU
TAAp-specific response, OMP versus TAAp immunization [1]: superior immunogenicity

FLYDVRTYL [OMP10]
Cross-reactivity OMP/TAAp in healthy donor CD8+ T cells [2]: below 33%

FMLGEFLKL [OMP17]
OMP-specific T cells also recognizing the matched TAAp [7]: 80%
Simultaneous cytokine production on restimulation (polyfunctionality) (patient CD8+ T cells; Patient #1, weeks 88 and 100): IFN-γ, TNF-α and CD107a simultaneously
Cytokine levels after restimulation (ICS) (patient CD8+ T cells): stronger cytokine levels
Killing of OMP-loaded T2 cells by corresponding TAAp-tetramer+ T cells (OMP-loaded T2 cells): specifically killed
BIRC5-specific CD8+ T cells of total circulating CD8+ T cells ([8]; Patient #1): more than 20%
Tetramer+ T cells of total circulating CD8+ T cells, week 44 ([8]; Patient #1, ex vivo, week 44): 3.27%
Tetramer+ T cells of total circulating CD8+ T cells, week 88 ([8]; Patient #1, ex vivo, week 88): 17.4%
Tetramer+ T cells of total circulating CD8+ T cells, week 100 ([8]; Patient #1, ex vivo, week 100, listed as EO2317): 32%
TAAp-specific IFN-γ response after OMP immunization [1]: > 5,000 SFU
TAAp-specific response, OMP versus TAAp immunization [1]: superior immunogenicity
Cross-reactivity OMP/TAAp in healthy donor CD8+ T cells [2]: above 66%

LLFGAPALL [BAFF-R77-85, reference compound]
TAAp-specific response, OMP versus TAAp immunization [1]: weaker when mice were immunized with TAAps than with their mimic OMPs

LMDLSTTEV [OMP18]
OMP-specific T cells also recognizing the matched TAAp [7]: around 20%
Cytokine levels after restimulation (ICS) (patient CD8+ T cells): stronger cytokine levels
Killing of OMP-loaded T2 cells by corresponding TAAp-tetramer+ T cells (OMP-loaded T2 cells): specifically killed
TAAp-specific IFN-γ response after OMP immunization [1]: < 2,000 SFU
Cross-reactivity OMP/TAAp in healthy donor CD8+ T cells [2]: below 33%

LMFGAPALV [OMP66]
TAAp-specific IFN-γ response after OMP immunization [1]: > 5,000 SFU
TAAp-specific response, OMP versus TAAp immunization [1]: superior immunogenicity

SLPDRILTV [OMP11]
Cross-reactivity OMP/TAAp in healthy donor CD8+ T cells [2]: below 33%

YIFEHPETA [OMP64]
Prevalence of OMP-specific CD8+ T cells in HLA-A2+ PBMC samples [9]: 67%
TAAp-specific IFN-γ response after OMP immunization [1]: < 2,000 SFU
Individual OMP-specific CTL activity [6]: lower
Cross-reactivity OMP/TAAp in healthy donor CD8+ T cells [2]: below 33%
